Here are results for 3 compounds from article PMC4138289 (Nature chemical biology, 2014).

Data set [1] is described as follows: cytotoxicity, Sulforhodamine B assay, EGFR-independent cell lines. Type of data set: cell-based. Conditions: human (MDA-MB-435S, SW620), mouse (NIH3T3).
Data set [2] can be described thus: time course of compound concentrations in A431 cells. The data set is classed as in vitro ADME, human. Conditions: relative cellular concentrations.
Another data set relates to mouse spleen proteomes. The data set can be described thus: in vivo proteome reactivity, gel-based ABPP of mouse spleen. Conditions: mice, 10 or 20 mg/kg, i.p., 1 hr. The procedure, abridged: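 C57BL/6 mice dosed i.p. in saline/EtOH/DMSO/Cremophor EL 17:1:1:1 (10 μL g−1). Inhibitor (20 mg/kg) or vehicle for 1 hr, then probe (10 or 20 mg/kg) for 1 hr; isoflurane, cervical dislocation. Tissues were DPBS-washed and bead-homogenized, spun at 1,500 × g, then 100,000 × g for 45 min (membrane/cytosolic) and set to 2 mg/mL. Rhodamine-azide click, SDS-PAGE, in-gel fluorescence.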

Data set [3] concerns proteomes of cancer cell lines. Briefly: in situ proteomic reactivity by gel-based ABPP in cancer cells. The data set is classed as cell-based, human. Conditions: in situ treatment with 1 μM probe, cancer cells (SW620 and others).

Usually IC50 stands for the point on the concentration scale where inhibition reaches its midpoint. In data set [1], `CN(C)C/C=C/C(=O)Nc1cc2c(Nc3ccc(F)c(Cl)c3)ncnc2cc1O[C@H]1CCOC1` [afatinib, reference compound] had an IC50 at 72 h of 700 to 2200 nM. Further, the “stability / accumulation of compound in cells” value in data set [2] is on record as “more prolonged accumulation in cells”.

With `C#Cc1cccc(Oc2ccc(-c3nn([C@@H]4CCCN(C(=O)C=C)C4)c4ncnc(N)c34)cc2)c1` [Probe 4], the “in vivo proteomic reactivity” value in the data set on mouse spleen proteomes is reported as “higher proteomic reactivity than probe 6”.

For `C#CCOc1cc2ncnc(Nc3ccc(F)c(Cl)c3)c2cc1NC(=O)CCCN(C)C` [Probe 13], the time-dependent proteomic reactivity entry in data set [3] was “Negligible time-dependent proteomic reactivity”.
